In the library only some 4.3% were active in any assay of this set; here they are far more common.
B2AR ag: agonists of human beta-2 adrenergic receptor inducing internalization; P07550; Am2.2-beta2AR cells, FAP receptor internalization, flow cytometry; response, % (concentration not given with the values); hit rate 0.43% among 340,000;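 active = response above a set limit, near 3 SD of response in nonfluorescent compounds, cut at about 42% in these data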
Target sequence (P07550 whole entry, looked up): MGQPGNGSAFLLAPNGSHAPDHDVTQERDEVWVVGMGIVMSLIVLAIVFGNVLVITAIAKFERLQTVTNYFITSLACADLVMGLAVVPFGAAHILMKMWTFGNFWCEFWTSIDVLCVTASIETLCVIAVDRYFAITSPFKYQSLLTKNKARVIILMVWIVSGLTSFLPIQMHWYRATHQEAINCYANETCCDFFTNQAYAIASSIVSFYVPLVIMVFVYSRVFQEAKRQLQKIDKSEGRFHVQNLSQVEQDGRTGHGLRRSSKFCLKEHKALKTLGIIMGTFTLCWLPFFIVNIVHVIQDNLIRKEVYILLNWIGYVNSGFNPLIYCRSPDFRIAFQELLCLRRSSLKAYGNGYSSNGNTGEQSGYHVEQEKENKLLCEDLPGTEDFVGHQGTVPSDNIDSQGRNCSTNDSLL
MC4R ag barr: agonists of human melanocortin 4 receptor (MC4R) beta-arrestin; P32245; U2OS MC4R beta-arrestin complementation, luminescence; percent of melanotan II response, DMSO zero; hit rate 0.98% among 360,000; activation, % at 8.9 µM;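 active = activation above a per-plate cutoff, the mean activation of sample wells on that plate plus 3 SD, cut at about 8% in these data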
Target sequence (P32245 whole entry, looked up): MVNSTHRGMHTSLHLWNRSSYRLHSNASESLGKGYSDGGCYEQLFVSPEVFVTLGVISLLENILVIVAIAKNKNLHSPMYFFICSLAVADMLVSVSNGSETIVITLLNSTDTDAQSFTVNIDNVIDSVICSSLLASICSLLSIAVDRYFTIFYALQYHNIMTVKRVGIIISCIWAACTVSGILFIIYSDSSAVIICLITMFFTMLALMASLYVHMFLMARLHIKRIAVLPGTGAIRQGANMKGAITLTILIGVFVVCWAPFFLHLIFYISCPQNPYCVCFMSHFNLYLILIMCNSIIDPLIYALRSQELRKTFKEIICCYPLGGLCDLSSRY
TAAR1 antagonist: antagonists of human TAAR1; inhibition, % at 3 µM; CHO RD-HGA16 TAAR1, Fluo-8 calcium fluorescence, antagonist; hit rate 1.5% among 360,000; AID 624466; Q96RJ0;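 active = inhibition above a per-plate cutoff, the mean inhibition of test compounds on that plate plus 3 SD, cut at about 49% in these data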
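Assay system: CHO-derived RD-HGA16 cells stably expressing human TAAR1 plus Gα16. Timing: 140 s kinetic read after compound, 140 s after agonist. Technique: kinetic Fluo-8 calcium fluorescence measurement. Measure: % inhibition of agonist calcium response.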
MC4R antagonist: antagonists of human melanocortin 4 receptor (MC4R); inhibition, % at 6.5 µM; hit rate 0.48% among 360,000; MC4R-expressing cells, MTII-stimulated cAMP, LANCE TR-FRET;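 active = inhibition above its plate's cutoff, the mean of tested wells on that plate plus 3 SD, cut at about 29% in these data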
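System – human MC4R-expressing U2OS cells · Also added – Melanotan II · Dosing – one concentration, 6.5 µM nominal · Timing – 30-min compound, 1-h challenge, 1-h detection, room temperature · Measured by – Eu-cAMP/anti-cAMP TR-FRET, emission 671 nm · Replicates – singlicate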
m5-HT2A agonist: activates the mouse 5-HT2A serotonin receptor; CHO-K1 mHTR2A beta-arrestin complementation, luminescence; percent of 30 µM serotonin response; P35363; hit rate 0.66% among 360,000; activation, % at 7.6 µM;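 active = activation above a run cutoff, the mean activation of all tested compounds plus 3 SD, cut at about 14% in these data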
TAAR1 ag: agonists of human TAAR1. Q96RJ0. CHO RD-HGA16 TAAR1, Fluo-8 calcium fluorescence; vehicle wells 0%, saturating PEA agonist 100%. activation, % at 3 µM. hit rate 0.99% among 360,000. AID 624467;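 active = activation above the mean activation of all test compounds in the run plus 3 SD, cut at about 38% in these data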
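Repeats: no replicates (n 1) | Material: CHO-derived RD-HGA16 cells with stable Gα16 and human TAAR1 | Technique: Kinetic Fluo-8 calcium fluorescence | Schedule: 17-24 h seeding, 75 min 37 °C dye, 30 min RT | Evaluation: % activation from peak over basal fluorescence ratio, DMSO-to-PEA scaled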
Large screens that a line does not name were inactive.

COC(=O)c1ccc(COc2ccccc2/C=N/Nc2cccc(C(=O)O)c2)cc1	none
COC(=O)c1cc(S(=O)(=O)N2CCN(c3cccc(Cl)c3)CC2)c[nH]1	MC4R ag barr 9.1 (no result: TAAR1 antagonist, TAAR1 ag)
Cc1nc(NC(=O)COc2ccccc2)sc1C(=O)Nc1cccc(Cl)c1	none
CCC1(c2ccc(OC)cc2)NC(=O)N(CC(=O)N2CCc3ccccc32)C1=O (configuration not stated)	TAAR1 ag 64
COc1ccc(-c2ccc3c(c2)S(=O)(=O)c2cccc(C(=O)NC[C@@H]4CCCO4)c2C3=O)cc1OC	TAAR1 antagonist 57, m5-HT2A agonist 15
N/C(Cc1ccc(Cl)cc1)=N\OC(=O)c1ccc2ccccc2c1	MC4R ag barr 9.2
CC(=O)N1CCN(C(=O)CNC(=O)c2ccc(C)s2)CC1	none
O=C(CCl)N=c1sccn1Cc1ccccc1Cl	MC4R ag barr 24
O=C1c2cccnc2Oc2ccc(Cl)cc2N1Cc1ccc(F)cc1	none
Cc1onc(-c2ccccc2)c1C(=O)Nc1nnc(CC(C)(C)C)s1	none
CCC(=O)Nc1ccc(NC(=O)CSc2nc3cc4c(cc3cc2C)CCC4)cc1	MC4R ag barr 9.4
O=C(CN1C(=O)NC(CCc2ccccc2)C1=O)Nc1ccc(F)c(F)c1F (configuration not stated)	TAAR1 ag 44.3
CCCCc1nnc(NC(=O)c2oc3ccccc3c2C)s1	MC4R ag barr 9.1
O=C(Nc1ccc(NC(=O)c2cc3ccccc3o2)cc1)c1ccc2c(c1)OCCO2	none
CC(=O)NCCn1c(SCC(=O)NCCc2ccc(S(N)(=O)=O)cc2)nc2ccccc2c1=O	none
Cc1sc(NC(=O)CSc2nnc3scc(-c4ccccc4)n23)c(C#N)c1C	MC4R ag barr 16
COc1ccc(C(=O)Nc2cccc(/C=C(\CCC(=O)O)c3nc4ccccc4s3)c2)cc1	TAAR1 antagonist 52
COc1ccc2c(c1)OC(c1ccccc1)(C(F)(F)F)NC2=O (configuration not stated)	none
O=C(O)CSc1c(-c2ccccc2)[nH]c2ccccc12	none
Cc1ccc(Cn2nnc(C(=O)Nc3cc(C)ccc3C)c2N)cc1	TAAR1 ag 48
Cc1cc(C)cc(NC(=O)c2cccc(N3C(=O)C4C5C=CC(C5)C4C3=O)c2)c1 (configuration not stated)	none
Nc1nc2c(ncn2[C@@H]2O[C@H](C(=O)N[C@H](Cc3ccccc3)C(=O)NCCCc3ccccc3)[C@@H](O)[C@H]2O)c(=O)[nH]1	none (no result: B2AR ag, MC4R ag barr, MC4R antagonist, m5-HT2A agonist)
Nc1nc(N)c(Br)c(Nc2ccc(Cl)c(Cl)c2)n1	TAAR1 ag 46
COc1ccc(C(=O)NNC2=Nc3cccc4cccc2c34)cc1	MC4R ag barr 9.0
CCN(CC)c1ccc2c(c1)OC(N)=C(C#N)C2c1cccnc1 (configuration not stated)	TAAR1 ag 63.6
Cc1cccn2c(=O)c3cc(C(=O)NCC4CCCO4)c(=N)n(C4CCCC4)c3nc12 (configuration not stated)	none
O=C(NCC1CCCO1)C(c1cccs1)N(Cc1cccs1)C(=O)Cn1nnc(-c2cccs2)n1 (configuration not stated)	TAAR1 antagonist 49
Cc1ccc(OC(C)C(=O)N2CC(=O)Nc3ccccc32)c(C)c1 (configuration not stated)	none
CCC(=O)OCC(=O)N=c1sccn1Cc1ccccc1Cl	none
CC(=O)c1cccc(NC(=O)C2CCCN(S(=O)(=O)c3cccc4cccnc34)C2)c1 (configuration not stated)	TAAR1 antagonist 52
FC(F)(F)c1nc(-c2ccncc2)ncc1-c1nnnn1-c1ccccc1	none
O=C(O/N=C\c1ccc(N2CCCCC2)c([N+](=O)[O-])c1)c1cccc(Cl)c1	none
COCCn1c(=N)c(C(=O)NCCc2ccccc2)cc2c(=O)n3cccc(C)c3nc21	none
COc1ccc(CC(N)c2csc(NC(=O)NCc3ccccc3)n2)cc1 (configuration not stated)	none (no result: B2AR ag)
O=C(NC[C@@H]1CCCO1)c1cccc2c1C(=O)c1ccc(Cl)cc1S2(=O)=O	none
CCNC(=O)CSc1nnc(-c2cccc(S(=O)(=O)N(CC)CC)c2)n1CCc1ccccc1	none
Cc1[nH]nc2c1C(c1ccc(Br)cc1)N(Cc1ccccc1)C2=O (configuration not stated)	none (no result: B2AR ag, MC4R ag barr, MC4R antagonist, m5-HT2A agonist)
COc1ccc(CCN2CC(C(=O)N(C)CC(=O)Nc3ccc(Cl)c(C(F)(F)F)c3)CC2=O)cc1OC (configuration not stated)	none
CC1Cc2ccccc2N1C(=O)CSc1nc2c(c(=O)n(C)c(=O)n2C)n1Cc1ccccc1 (configuration not stated)	TAAR1 antagonist 52
Cc1cccc(OCc2nnc(SCC(=O)Nc3ccc(C)c(Cl)c3)o2)c1	MC4R ag barr 27
Cc1nnc(SC(C)C(=O)Nc2ccc3ccccc3c2)[nH]c1=O (configuration not stated)	none
COc1ccc(C(C(=O)NC2CCCC2)N(C(=O)c2snc(C(N)=O)c2N)c2ccccc2OC)cc1OC (configuration not stated)	none
C=CCN(CC=C)CCOc1ccc2ccccc2c1	TAAR1 ag 39
CN(CC(=O)Nc1ccc(Cl)c(C(F)(F)F)c1)C(=O)C1CC(=O)N(CCc2ccccc2)C1 (configuration not stated)	TAAR1 antagonist 50
CCC1(c2ccc(OC)cc2)NC(=O)N(CC(=O)c2ccc3c(c2)OCCO3)C1=O (configuration not stated)	TAAR1 ag 38
CO/N=C/c1ccc(N2CCN(C(=O)c3ccc(F)cc3)CC2)c([N+](=O)[O-])c1	TAAR1 ag 38
Cc1ccccc1C(=O)Nc1ccccc1C(=O)NCc1ccccc1	TAAR1 antagonist 49
C=CCC[C@H](Cc1ccc(F)cc1)C(=O)O[C@H](CNC(=O)[C@@H](CC=C)CC(=O)N(CCO)Cc1ccccc1)c1ccccc1	TAAR1 antagonist 56
COc1ccc(-c2ccc3c(n2)CCCN3S(=O)(=O)c2ccc(OC)cc2)cc1	none (no result: B2AR ag, MC4R ag barr, MC4R antagonist, m5-HT2A agonist)
COc1ccc(C(=O)CNc2ccccc2C#N)cc1	MC4R ag barr 8.3
COc1cc(C(=O)NC2CC(C)CC(C)(C)C2)cc(OC)c1OC (configuration not stated)	none (no result: B2AR ag)
O=c1[nH]c(/C=C/c2ccccc2[N+](=O)[O-])nc2ccccc12	MC4R ag barr 8.8
CCOc1ccc(C(=O)Nc2ccc(N3CCN(C)CC3)cc2)cc1Br	TAAR1 ag 47
CCN1CCc2c(sc(NC(=O)c3cc4ccccc4cc3OC)c2C(N)=O)C1	none
CN(CC(=O)NCC(=O)Nc1ccc(F)cc1)CC(=O)Nc1ccc(Cl)c(C(F)(F)F)c1	none
